Drawing on ChEMBL document CHEMBL4765308, “N-alkylpiperidine carbamates as potential anti-Alzheimer's agents” (Eur J Med Chem, 2020), this text covers IC50 for 39 compounds.

For assay [1], the target named is T1, Amine oxidase [flavin-containing] B (Homo sapiens, UniProt P27338).
T1 sequence (P27338 whole entry): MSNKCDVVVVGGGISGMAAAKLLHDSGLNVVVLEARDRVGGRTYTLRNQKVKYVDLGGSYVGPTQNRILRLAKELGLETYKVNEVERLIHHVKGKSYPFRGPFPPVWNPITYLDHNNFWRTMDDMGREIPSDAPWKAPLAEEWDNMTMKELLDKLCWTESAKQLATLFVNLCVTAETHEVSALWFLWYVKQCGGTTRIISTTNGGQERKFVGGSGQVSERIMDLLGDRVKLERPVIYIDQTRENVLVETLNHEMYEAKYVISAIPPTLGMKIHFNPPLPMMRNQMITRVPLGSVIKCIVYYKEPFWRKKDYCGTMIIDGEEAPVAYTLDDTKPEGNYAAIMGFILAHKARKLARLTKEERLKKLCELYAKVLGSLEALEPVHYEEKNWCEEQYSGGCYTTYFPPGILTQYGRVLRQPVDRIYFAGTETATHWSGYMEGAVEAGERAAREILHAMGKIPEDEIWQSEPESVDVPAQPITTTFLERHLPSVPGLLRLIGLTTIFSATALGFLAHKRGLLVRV
Briefly: Inhibition of human recombinant microsomal MAO-B expressed in baculovirus-infected BTI-TN-5B1-4 cells assessed as inhibition of H2O2 production using p-tyramine as substrate preincubated for 15 mins followed by substrate addition by Amplex Red reagent based fluorescence analysis. The method, boiled down: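 Recombinant human MAO-A or MAO-B (insect-cell microsomes) preincubated with compound 15 min at 37 °C in 50 mM sodium phosphate, pH 7.4, 0.05% Triton X-114. Reaction started with 1 mM p-tyramine, 250 µM Amplex Red and 2 U/mL HRP (final concentrations). Resorufin fluorescence (ex 530/em 590 nm) followed for 20 min at 37 °C, duplicates. Blank-corrected residual activity; IC50 from a four-parameter Hill fit.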

Assay [2] deals with Cholinesterase (Homo sapiens, UniProt P06276). Kind of assay: Inhibition of human BuchE using butyrylthiocholine iodide as substrate preincubated for 30 mins followed by substrate addition by Ellman's method.
Chain of Cholinesterase (P06276 whole entry): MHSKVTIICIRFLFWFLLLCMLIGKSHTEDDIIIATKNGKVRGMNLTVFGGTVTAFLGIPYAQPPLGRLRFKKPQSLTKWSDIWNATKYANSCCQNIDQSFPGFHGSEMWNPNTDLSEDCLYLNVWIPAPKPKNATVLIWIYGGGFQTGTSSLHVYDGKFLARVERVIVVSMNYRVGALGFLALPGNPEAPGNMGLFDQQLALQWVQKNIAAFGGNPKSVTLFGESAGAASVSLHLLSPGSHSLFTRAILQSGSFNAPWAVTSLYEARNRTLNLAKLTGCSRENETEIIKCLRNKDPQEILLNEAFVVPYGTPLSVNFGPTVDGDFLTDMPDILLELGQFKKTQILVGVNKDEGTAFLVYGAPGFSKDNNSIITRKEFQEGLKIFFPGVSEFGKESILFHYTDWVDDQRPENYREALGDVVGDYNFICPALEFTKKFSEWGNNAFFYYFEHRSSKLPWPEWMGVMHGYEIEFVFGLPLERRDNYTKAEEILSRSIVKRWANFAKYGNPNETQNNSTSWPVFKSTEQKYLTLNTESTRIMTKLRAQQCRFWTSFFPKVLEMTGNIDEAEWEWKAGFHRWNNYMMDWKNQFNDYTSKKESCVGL
Assay [3] has as its target Acetylcholinesterase (Homo sapiens, UniProt P22303). Kind of assay: Inhibition of human AChE using acetylthiocholine iodide as substrate preincubated with enzyme for 30 mins followed by substrate addition by Ellman's method.
Assay [4] deals with T2, Amine oxidase [flavin-containing] A (Homo sapiens, UniProt P21397).
T2 sequence (P21397 whole entry): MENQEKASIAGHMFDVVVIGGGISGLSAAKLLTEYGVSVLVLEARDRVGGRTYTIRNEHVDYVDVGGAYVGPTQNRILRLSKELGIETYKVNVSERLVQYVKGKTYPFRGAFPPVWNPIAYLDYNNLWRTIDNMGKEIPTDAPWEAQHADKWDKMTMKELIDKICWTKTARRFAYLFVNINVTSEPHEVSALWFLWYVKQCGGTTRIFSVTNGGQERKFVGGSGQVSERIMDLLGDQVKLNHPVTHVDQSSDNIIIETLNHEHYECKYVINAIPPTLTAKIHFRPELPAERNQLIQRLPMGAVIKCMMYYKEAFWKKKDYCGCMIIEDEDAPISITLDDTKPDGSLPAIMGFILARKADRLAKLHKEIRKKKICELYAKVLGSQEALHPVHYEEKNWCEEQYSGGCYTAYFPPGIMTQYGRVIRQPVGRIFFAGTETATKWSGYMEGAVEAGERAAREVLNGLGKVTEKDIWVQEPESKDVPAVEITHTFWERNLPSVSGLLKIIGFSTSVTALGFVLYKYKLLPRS
Briefly: Inhibition of human recombinant microsomal MAO-A expressed in baculovirus-infected BTI-TN-5B1-4 cells assessed as inhibition of H2O2 production using p-tyramine as substrate preincubated for 15 mins followed by substrate addition by Amplex Red reagent based fluorescence analysis.

pIC50: −log10 of the molar value. Some results are limits rather than exact numbers.

Chain of Acetylcholinesterase (P22303 whole entry): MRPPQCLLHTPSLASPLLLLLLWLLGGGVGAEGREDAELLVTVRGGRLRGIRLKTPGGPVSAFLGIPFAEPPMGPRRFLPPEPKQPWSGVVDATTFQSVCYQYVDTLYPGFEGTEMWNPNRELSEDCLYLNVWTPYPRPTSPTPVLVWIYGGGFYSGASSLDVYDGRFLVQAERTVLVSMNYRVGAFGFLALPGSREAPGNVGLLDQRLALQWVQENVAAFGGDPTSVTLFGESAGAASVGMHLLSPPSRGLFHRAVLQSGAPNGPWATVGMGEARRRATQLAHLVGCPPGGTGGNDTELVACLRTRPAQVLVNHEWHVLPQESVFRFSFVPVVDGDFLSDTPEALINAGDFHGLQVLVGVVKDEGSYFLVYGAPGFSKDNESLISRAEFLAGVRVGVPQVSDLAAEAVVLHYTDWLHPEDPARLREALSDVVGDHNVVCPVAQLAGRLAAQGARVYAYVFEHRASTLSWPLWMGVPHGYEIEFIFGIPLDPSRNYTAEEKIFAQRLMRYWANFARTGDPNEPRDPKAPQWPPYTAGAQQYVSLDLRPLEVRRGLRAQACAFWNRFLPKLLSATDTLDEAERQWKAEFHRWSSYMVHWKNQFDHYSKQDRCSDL

For `C#CCN1CCC(COC(=O)N(C)CC)CC1`, the negative logarithm of the IC50 (pIC50) in assay [1], in assay [2], in assay [3] and in assay [4] was less than 4.00 throughout.

`C#CCN1CCC(COC(=O)Nc2ccccc2)CC1`: the pIC50 in assay [1] is 4.99; in assay [2], 4.84; in assay [3], less than 4.00; in assay [4], less than 4.00.

For the compound `C#CCN1CCC(CO)CC1`, the pIC50 in assay [1], in assay [2], in assay [3] and in assay [4] was less than 4.00 each time.

Turning to `CCN(C)C(=O)OCC1CCCN(C2Cc3ccccc3C2)C1` (stereo unspecified), the negative-log IC50 (pIC50) was less than 4.00 in assay [1], 5.03 in assay [2], less than 4.00 in assay [3] and less than 4.00 in assay [4].

Regarding `C#CCN1CCCC(OC(=O)Nc2ccccc2)C1` (stereo unspecified), the pIC50 in assay [1] was less than 4.00; in assay [2], 4.07; in assay [3] it was less than 4.00; in assay [4] it was less than 4.00.

Consider `CC(C)c1ccc(NC(=O)OC2CCN(C3Cc4ccccc4C3)CC2)cc1`, for which the pIC50 in assay [1] is less than 4.00; in assay [2] it was less than 4.00; in assay [3] it was 5.64; in assay [4] it was less than 4.00.

As for `C#CCN1CCCC(COC(=O)Nc2ccccc2)C1` (stereo unspecified), the negative-log IC50 (pIC50) in assay [1] is less than 4.00; in assay [2], 4.53; in assay [3], less than 4.00; in assay [4], less than 4.00.

For the compound `CCN(C)C(=O)OC1CCN(C2Cc3ccccc3C2)CC1`, the pIC50 in assay [1] was less than 4.00; in assay [2], 4.39; in assay [3], less than 4.00; in assay [4], less than 4.00.

Take `C#CCN1CCC(OC(=O)Nc2ccccc2)CC1`: the pIC50 in assay [1] was less than 4.00; in assay [2], 4.72; in assay [3] it was less than 4.00; in assay [4], less than 4.00.

For `CC(C)c1ccc(NC(=O)OCC2CCN(C3Cc4ccccc4C3)CC2)cc1`, the negative-log IC50 (pIC50) was less than 4.00 in assay [1], less than 4.00 in assay [2], 5.39 in assay [3] and less than 4.00 in assay [4].

For the compound `C#CCN1CCCC(COC(=O)Nc2ccc(C(C)C)cc2)C1` (stereo unspecified), the negative-log IC50 (pIC50) in assay [1] was 5.54; in assay [2], 4.75; in assay [3], less than 4.00; in assay [4] it was less than 4.00.

As for `C#CCN1CCC(O)CC1`, the negative-log IC50 (pIC50) in assay [1], in assay [2], in assay [3] and in assay [4] was less than 4.00 throughout.

On to `O=C(Nc1ccccc1)OC1CCN(Cc2ccccc2)CC1`, for which the negative logarithm of the IC50 (pIC50) was less than 4.00 in assay [1], 5.18 in assay [2], less than 4.00 in assay [3] and less than 4.00 in assay [4].

`OC1CCCN(Cc2ccccc2)C1` (stereo unspecified): the pIC50 in assay [1], in assay [2], in assay [3] and in assay [4] was less than 4.00 throughout.

With `OCC1CCCN(Cc2ccccc2)C1` (stereo unspecified), the pIC50 in assay [1], in assay [2], in assay [3] and in assay [4] was less than 4.00 throughout.

Take `O=C(Nc1ccccc1)OCC1CCN(C2Cc3ccccc3C2)CC1`: the negative logarithm of the IC50 (pIC50) in assay [1] is less than 4.00; in assay [2], 5.84; in assay [3], less than 4.00; in assay [4] it was less than 4.00.

Consider `O=C(Nc1ccccc1)OCC1CCCN(C2Cc3ccccc3C2)C1` (stereo unspecified), for which the negative-log IC50 (pIC50) in assay [1] was less than 4.00; in assay [2], 6.75; in assay [3], less than 4.00; in assay [4] it was less than 4.00.

Consider `C#CCN1CCCC(OC(=O)Nc2ccc(C(C)C)cc2)C1` (stereo unspecified), for which the pIC50 in assay [1] is 4.14; in assay [2], less than 4.00; in assay [3], less than 4.00; in assay [4], less than 4.00.

As to `OC1CCN(C2Cc3ccccc3C2)CC1`, the pIC50 in assay [1], in assay [2], in assay [3] and in assay [4] was less than 4.00 in each case.

Turning to `OCC1CCCN(C2Cc3ccccc3C2)C1` (stereo unspecified), the negative logarithm of the IC50 (pIC50) in assay [1], in assay [2], in assay [3] and in assay [4] was less than 4.00 in each case.

Regarding `CC(C)c1ccc(NC(=O)OC2CCCN(Cc3ccccc3)C2)cc1` (stereo unspecified), the pIC50 in assay [1] is 4.53; in assay [2], 5.49; in assay [3] it was less than 4.00; in assay [4] it was less than 4.00.

For the compound `CCN(C)C(=O)OCC1CCCN(Cc2ccccc2)C1` (stereo unspecified), the pIC50 in assay [1] is less than 4.00; in assay [2] it was 5.14; in assay [3], 4.02; in assay [4] it was less than 4.00.

With `C#CCN1CCC(COC(=O)Nc2ccc(C(C)C)cc2)CC1`, the negative-log IC50 (pIC50) is 6.50 in assay [1], 4.61 in assay [2], less than 4.00 in assay [3] and less than 4.00 in assay [4].

For the compound `C#CCN1CCC(OC(=O)N(C)CC)CC1`, the pIC50 in assay [1] is less than 4.00; in assay [2], 4.94; in assay [3], less than 4.00; in assay [4], less than 4.00.

With `C#CCN1CCCC(COC(=O)N(C)CC)C1` (stereo unspecified), the pIC50 in assay [1], in assay [2], in assay [3] and in assay [4] was less than 4.00 each time.

On to `OC1CCN(Cc2ccccc2)CC1`, for which the negative logarithm of the IC50 (pIC50) in assay [1], in assay [2], in assay [3] and in assay [4] was less than 4.00 each time.

`CCN(C)C(=O)OCC1CCN(Cc2ccccc2)CC1`: the negative logarithm of the IC50 (pIC50) in assay [1] is less than 4.00; in assay [2], 4.34; in assay [3], 4.14; in assay [4], less than 4.00.

As for `O=C(Nc1ccccc1)OC1CCN(C2Cc3ccccc3C2)CC1`, the negative-log IC50 (pIC50) in assay [1] was less than 4.00; in assay [2] it was 4.74; in assay [3], 4.72; in assay [4], less than 4.00.

`CC(C)c1ccc(NC(=O)OCC2CCCN(Cc3ccccc3)C2)cc1` (stereo unspecified): the pIC50 in assay [1] is less than 4.00; in assay [2], 6.93; in assay [3] it was 4.82; in assay [4] it was less than 4.00.

In the case of `CCN(C)C(=O)OC1CCCN(Cc2ccccc2)C1` (stereo unspecified), the pIC50 in assay [1] was less than 4.00; in assay [2], 4.68; in assay [3], less than 4.00; in assay [4], less than 4.00.

Consider `OCC1CCN(Cc2ccccc2)CC1`, for which the negative logarithm of the IC50 (pIC50) in assay [1], in assay [2], in assay [3] and in assay [4] was less than 4.00 in each case.

For `O=C(Nc1ccccc1)OCC1CCCN(Cc2ccccc2)C1` (stereo unspecified), the pIC50 in assay [1] is 4.40; in assay [2], 6.28; in assay [3], 4.17; in assay [4], less than 4.00.

For `CC(C)c1ccc(NC(=O)OCC2CCCN(C3Cc4ccccc4C3)C2)cc1` (stereo unspecified), the pIC50 in assay [1] is less than 4.00; in assay [2] it was 6.35; in assay [3], 4.73; in assay [4] it was less than 4.00.

Turning to `C#CCN1CCCC(OC(=O)N(C)CC)C1` (stereo unspecified), the pIC50 in assay [1], in assay [2], in assay [3] and in assay [4] was less than 4.00 in each case.

Regarding `CC(C)c1ccc(NC(=O)OC2CCN(Cc3ccccc3)CC2)cc1`, the pIC50 was less than 4.00 in assay [1], 5.76 in assay [2], less than 4.00 in assay [3] and less than 4.00 in assay [4].

In the case of `OCC1CCN(C2Cc3ccccc3C2)CC1`, the pIC50 in assay [1], in assay [2], in assay [3] and in assay [4] was less than 4.00 each time.

In the case of `O=C(Nc1ccccc1)OC1CCCN(Cc2ccccc2)C1` (stereo unspecified), the negative-log IC50 (pIC50) in assay [1] is 4.48; in assay [2] it was 6.34; in assay [3], less than 4.00; in assay [4] it was less than 4.00.

For the compound `OC1CCCN(C2Cc3ccccc3C2)C1` (stereo unspecified), the negative logarithm of the IC50 (pIC50) in assay [1], in assay [2], in assay [3] and in assay [4] was less than 4.00 throughout.

For `C#CCN1CCCC(O)C1` (stereo unspecified), the negative-log IC50 (pIC50) in assay [1], in assay [2], in assay [3] and in assay [4] was less than 4.00 in each case.
